Test results taken from PubChem BioAssay.
Active and inactive are the calls of the source.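 How the source made its calls, unless noted: active means fluorescence slope higher than the sample average by over 3 SD (cut at about -0.22 in these data, passing the limit was not always enough); inactive means the rest.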

What was measured:
[1] = inhibitors of TNFa-induced NFkB p65 translocation, primary screen, imaging, HUVEC, MLSMR starter and 10KST1 sets (AID 438;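 active means inhibition above 20% together with a positive visual image hit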;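 further: compound added about 3h40 before a 20 min TNFalpha stimulation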;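 on inhibition: signal is the nuclear over cytoplasmic p65 intensity ratio per well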); settings: HUVEC TNFa-induced p65 nuclear translocation; cell count: measured here: nuclei count (cytotoxicity indicator), at 2.08 µM; inhibition: at 2 µM, stronger effect = higher value, 0% TNFa-plus-vehicle, 100% no-TNFa wells
[2] = endothelial E-selectin expression blockers – imaging, HUVEC, immunofluorescence, MLSMR starter and 10KST1 sets, primary screen (AID 487;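 active means visually confirmed hit in the image check and inhibition above 20%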;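 on inhibition: signal is fraction of cell area covered by stained E-selectin grains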;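 on nuclei count: 100% = median nuclei count of all wells on the same plate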); settings: HUVEC TNFalpha-induced E-selectin immunofluorescence imaging, at 2 µM; inhibition: stronger effect = higher value; nuclei count: measured here: cell number, toxicity
[3] = Primary imaging screen for DUSP6 inhibitors that restore phospho-Erk in transfected HeLa cells, chemical complementation (AID 609;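 active means compounds giving at least 50% inhibition in the cell-based MKP-3 phosphatase rescue imaging test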;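 on inhibition: phospho-Erk level distribution per well compared with pooled transfected vehicle control wells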); settings: HeLa MKP-3 transfected, phospho-Erk imaging KS statistic, at 10 µM, cells stimulated with TPA for 15 min
[4] = target: Dual specificity protein phosphatase 6 (Homo sapiens) (UniProt Q16828); assay: as above; settings: HeLa MKP-3 transfected, phospho-Erk imaging KS statistic; at 10 µM; stronger effect = higher value; cells stimulated with TPA for 15 min
[5] = target: Voltage-gated potassium channel subunit beta-2 (Rattus norvegicus) (UniProt P62483); assay: inhibitors of rat Kvbeta2 reductase activity – biochemical, NADPH fluorescence, primary screen (AID 622); settings: recombinant KvBeta, 4-cyanobenzaldehyde reduction, at 10 µM, stronger effect = higher value;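 further: slope of raw intensity against log time taken from 70 to 1610 s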
[6] = target: Voltage-gated potassium channel subunit beta-2 (Rattus norvegicus) (UniProt P62483); assay: enhancers of rat Kvbeta2 NADPH turnover – biochemical, NADPH fluorescence, primary screen (AID 623;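 active means NADPH fluorescence slope more negative than the mean of all samples by about 3 SD, 99.7% confidence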;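 further: fluorescence intensity change per second fitted from 20 to 320 s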); settings: Recombinant KvBeta, NADPH fluorescence decrease slope, 10 min; at 10 µM; stronger effect = lower value
[7] = target: Alpha-2C adrenergic receptor (Homo sapiens) (UniProt P18825); assay: compounds altering alpha2C-coupled GIRK flux – cell-based, HEK293 alpha2C/GIRK1/2, thallium flux, primary screen (AID 624;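 active means fluorescence slope after compound addition differing from the mean of all screened samples at 99.7% confidence, in either direction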;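 further: slope of fluorescence ratio to pre-addition baseline per second over 15 to 24 s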); settings: thallium flux BTC fluorescence, at 10 µM, actives lie on both sides
[8] = inhibitors of larval lipid processing in zebrafish, primary screen, whole organism, PED6 fluorescence, gall bladder and intestine (AID 686;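 active means a full or partial loss of lipid-probe fluorescence in the fish gall bladder, intestine or both, judged by eye; inactive means no fluorescence loss, or compound toxic to the fish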;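 further: larvae 5 to 7 days old with five fish per well; signal comes from phospholipase A2 cleavage of quenched PED6 carried via bile; overnight exposure to compound and PED6 before scoring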); settings: Zebrafish larvae PED6 lipid processing, fluorescence scoring; screened at 20 µM (by protocol)
Summary of the method: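 system = live zebrafish larvae aged 5-7 days, whole organism | probe or stimulus = ingested quenched lipid PED6 at 100 nM | doses = 20 µM single dose | timing = overnight exposure | detection = fluorescence microscopy with visual scoring of gall bladder and intestine | read-out = visual per-well fluorescence inhibition score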

[9] = loss of swimming-algae plug formation – whole organism, Chlamydomonas reinhardtii, WT vs cilia-less mutant, absorbance, 96-well, primary screen (AID 463189;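 active means inhibition at or above 50% relative to wild type and mutant plate controls; inactive means inhibition below 50%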;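 further: 0% = wild type cc124 cells in DMSO and 100% = ciliumless bld1 mutant cells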); settings: Chlamydomonas reinhardtii gravitaxis, OD600 absorbance, 2 days; at 10 µM; stronger effect = higher value
[10] = measured here: cell density z-score
[11] = measured here: nuclear c-Myc green intensity z-score
[12] = measured here: nuclear pErk red intensity z-score, stronger effect = higher value

Dual specificity protein phosphatase 6 (Homo sapiens), sequence (Q16828 whole entry, looked up): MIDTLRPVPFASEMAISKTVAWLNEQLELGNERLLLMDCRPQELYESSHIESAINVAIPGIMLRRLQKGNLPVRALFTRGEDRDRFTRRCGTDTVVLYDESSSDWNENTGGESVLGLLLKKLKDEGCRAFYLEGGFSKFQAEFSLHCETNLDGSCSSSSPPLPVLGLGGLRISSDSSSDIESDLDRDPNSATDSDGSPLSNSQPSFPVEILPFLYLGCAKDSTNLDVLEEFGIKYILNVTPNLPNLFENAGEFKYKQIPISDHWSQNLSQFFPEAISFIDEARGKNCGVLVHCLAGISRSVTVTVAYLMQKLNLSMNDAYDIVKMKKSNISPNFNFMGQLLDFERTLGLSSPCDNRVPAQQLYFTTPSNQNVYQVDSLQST
Alpha-2C adrenergic receptor (Homo sapiens), sequence (P18825 whole entry, looked up): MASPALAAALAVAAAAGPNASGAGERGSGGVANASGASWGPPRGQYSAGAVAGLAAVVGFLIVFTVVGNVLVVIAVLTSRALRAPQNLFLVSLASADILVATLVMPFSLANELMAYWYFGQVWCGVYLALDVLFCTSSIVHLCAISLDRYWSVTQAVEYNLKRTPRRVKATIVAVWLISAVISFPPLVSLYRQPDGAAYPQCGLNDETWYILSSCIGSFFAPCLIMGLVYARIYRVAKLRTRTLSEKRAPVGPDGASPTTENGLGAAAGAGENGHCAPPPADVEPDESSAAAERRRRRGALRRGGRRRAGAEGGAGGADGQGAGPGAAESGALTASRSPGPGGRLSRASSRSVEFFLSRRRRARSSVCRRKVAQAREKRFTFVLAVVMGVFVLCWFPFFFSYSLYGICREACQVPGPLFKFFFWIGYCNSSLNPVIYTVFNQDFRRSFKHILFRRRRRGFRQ
Voltage-gated potassium channel subunit beta-2 (Rattus norvegicus), sequence (P62483 whole entry, looked up): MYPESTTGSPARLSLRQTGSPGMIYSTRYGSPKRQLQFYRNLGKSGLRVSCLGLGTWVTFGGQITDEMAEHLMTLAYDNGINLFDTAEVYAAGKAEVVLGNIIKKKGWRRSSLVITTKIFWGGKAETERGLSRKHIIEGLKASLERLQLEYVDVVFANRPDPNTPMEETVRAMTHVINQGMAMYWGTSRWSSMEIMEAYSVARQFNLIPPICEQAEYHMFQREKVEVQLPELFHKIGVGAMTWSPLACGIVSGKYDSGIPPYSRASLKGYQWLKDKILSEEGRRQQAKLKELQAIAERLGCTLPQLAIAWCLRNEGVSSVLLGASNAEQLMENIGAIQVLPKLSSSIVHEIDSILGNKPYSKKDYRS

| Structure (SMILES) | cell count [1] | inhibition [1] | inhibition [2] | nuclei count [2] [%] | z-score [3, 10] | z-score [3, 11] | z-score [3, 12] | inhibition [4] | fluorescence slope [5] | NADPH fluorescence slope [6] | slope [7] | outcome [8] | inhibition [9] |
| --- | --- | --- | --- | --- | --- | --- | --- | --- | --- | --- | --- | --- | --- |
| O/N=C(\c1ccc2c(c1)OCCO2)C1CCCCC1 | 483 | -8.4% (inactive) | 0.8% (inactive) | 88.1 | -0.525 | -0.257 | 1.15 | -1.98% (inactive) | -0.497 (inactive) | -3.9e-05 (inactive) | 0.00548 (inactive) | inactive | 124% (active) |
| O=c1[nH]cnc2cc(-c3ccccc3)sc12 | 526 | -9.9% (inactive) | -20.4% (inactive) | 168 | 0.45 | -1.43 | 0.87 | 21% (inactive) | -0.351 (inactive) | -9.5e-06 (inactive) | 0.00529 (inactive) | inactive | -1.84% (inactive) |
| COc1ccc(-c2cc(-c3ccccc3)n3ncnc3n2)cc1 | 451 | 3.2% (inactive) | -35.1% (inactive) | 162 | 1.29 | 1.44 | -0.816 | -1.12% (inactive) | -0.00896 (inactive) | -5.1e-07 (inactive) | 0.00473 (inactive) | inactive | -19.8% (inactive) |
| Cn1c(N2CCOCC2)nc2c1c(=O)n(Cc1ccc(Cl)c(Cl)c1)c(=O)n2C | 616 | -1.9% (inactive) | -39.8% (inactive) | 146 | -0.645 | 0.0379 | -0.103 | 2.46% (inactive) | -0.474 (inactive) | -0.000203 (inactive) | 0.00465 (inactive) | inactive | 24.4% (inactive) |
| Cc1ccc(N(CN2C(=O)NC(C)(C)C2=O)CN2C(=O)NC(C)(C)C2=O)cc1 | 465 | 5.9% (inactive) | -355% (inactive) | 156 | 0.539 | 0.101 | 0.322 | 2.71% (inactive) | -0.315 (inactive) | -9.5e-06 (inactive) | 0.00542 (inactive) | inactive | 5.64% (inactive) |
| CN(C)c1ccc(C2C3C(=O)N(c4ccc(C(=O)O)cc4)C(=O)C3ON2c2ccccc2)cc1 (stereo unspecified) | 491 | -9.3% (inactive) | -30.7% (inactive) | 148 | -0.854 | -1.46 | 0.576 | -13.3% (inactive) | -0.506 (inactive) | -3.3e-05 (inactive) | 0.00498 (inactive) | inactive | 13% (inactive) |
| CCC1(C)Cc2c(sc3c2c(=O)n(C)c2nnc(SCc4ccc5c(c4)OCO5)n32)CO1 (stereo unspecified) | 497 | -11% (inactive) | 34% (inactive) | 98.6 | 1.16 | 0.737 | -1.44 | 22.3% (inactive) | -0.418 (inactive) | 9.4e-07 (inactive) | 0.00552 (inactive) | inactive | 46.1% (inactive) |
| CCOc1cccc(-c2nnc3sc(-c4cc(OC)c(OC)c(OC)c4)nn23)c1 | 647 | -9.1% (inactive) | -15.9% (inactive) | 171 | 1.15 | 0.91 | -0.181 | -15% (inactive) | -0.39 (inactive) | -0.000117 (inactive) | 0.00923 (inactive) | inactive | 6.41% (inactive) |
| CC(C)c1nc(N2CCOCC2)c(C#N)c2c1CCC2 | 533 | 2.9% (inactive) | -92.4% (inactive) | 140 | 0.739 | -0.974 | -0.00414 | 10.5% (inactive) | -0.511 (inactive) | 3.3e-06 (inactive) | 0.0055 (inactive) | inactive; toxic | -0.955% (inactive) |
| C=CCOc1nc2c(c(=O)n(Cc3ccc(Cl)c(Cl)c3)c(=O)n2C)n1C | 654 | 0.8% (inactive) | -39.8% (inactive) | 140 | 1.05 | 1.15 | -1.45 | -2.91% (inactive) | -0.492 (inactive) | -0.000116 (inactive) | 0.00594 (inactive) | inactive | -5.33% (inactive) |
| CCCCNC1=C(Br)C(=O)CC(C)(C)C1 | 372 | -30.7% (inactive) | -34.3% (inactive) | 101 | -0.472 | 1.05 | 0.291 | 11.9% (inactive) | -0.52 (inactive) | -9.2e-05 (inactive) | 0.00547 (inactive) | inactive | 23.6% (inactive) |
| COCc1[nH]nc2c1C(c1ccccc1OC)C(C#N)=C(N)O2 (stereo unspecified) | 633 | -4.1% (inactive) | 27.6% (inactive) | 101 | 0.246 | 0.997 | -0.624 | -7.28% (inactive) | -0.488 (inactive) | -1.1e-05 (inactive) | 0.00544 (inactive) | inactive | 31.9% (inactive) |
| Cc1cc(C)n(CC(=O)n2nc(C)cc2C)n1 | 519 | -6.2% (inactive) | -24.6% (inactive) | 81.7 | 0.222 | 0.17 | 0.394 | 5.95% (inactive) | -0.492 (inactive) | -2.9e-05 (inactive) | 0.00514 (inactive) | inactive | 15% (inactive) |
| O=S(CCc1ccncc1)Cc1ccccc1 (stereo unspecified) | 337 | -23.4% (inactive) | -114% (inactive) | 140 | -0.83 | 1.38 | 2.01 | -14% (inactive) | -0.427 (inactive) | -0.000147 (inactive) | 0.00701 (inactive) | inactive | -11.4% (inactive) |
| COc1ccc(N/C(=N\c2nc(C)cc(C)n2)NC(=O)C(C)C)cc1OC | 568 | -6% (inactive) | -158% (inactive) | 138 | 0.3 | 1.29 | 0.284 | 3.97% (inactive) | -0.481 (inactive) | -3.5e-05 (inactive) | 0.00493 (inactive) | inactive | 1.34% (inactive) |
| Cc1nn(-c2cccc(Cl)c2)c2c1C(c1ccncc1)C(C#N)=C(N)O2 (stereo unspecified) | 374 | -13.7% (inactive) | -56% (inactive) | 98.8 | -2.16 | -0.307 | -1.54 | 2.46% (inactive) | -0.382 (inactive) | 4.7e-05 (inactive) | 0.00526 (inactive) | inactive | -1.15% (inactive) |
| c1csc(-c2nn3c(C4CCCCC4)nnc3s2)c1 | 623 | -8.5% (inactive) | -52.2% (inactive) | 155 | -1.83 | -0.584 | 2.62 | -15% (inactive) | -0.426 (inactive) | -0.00015 (inactive) | 0.00407 (inactive) | inactive | 13.7% (inactive) |
| CCn1c(-c2ccco2)n[nH]c1=S | 428 | -12.3% (inactive) | -47.8% (inactive) | 92.3 | 0.73 | 0.522 | -1.57 | 22.3% (inactive) | -0.542 (inactive) | -2.6e-05 (inactive) | 0.00489 (inactive) | inactive | 19.9% (inactive) |
| Clc1ccc2[nH]c3c(NCCCN4CCOCC4)ncnc3c2c1 | 471 | -7.1% (inactive) | -31.4% (inactive) | 102 | -0.293 | -0.352 | 1.38 | -13.3% (inactive) | -0.52 (inactive) | 6.4e-06 (inactive) | 0.00501 (inactive) | inactive | -7.19% (inactive) |
| CC(C)Oc1ccc(Cc2c(O)nc(NCCCN(C)C)[nH]c2=O)cc1 | 383 | -15.2% (inactive) | -285% (inactive) | 152 | -0.061 | -1.61 | -0.785 | -2.07% (inactive) | -0.396 (inactive) | -1e-05 (inactive) | 0.00657 (inactive) | inactive | 26.1% (inactive) |
| CC(C)C1Cc2c(sc3c2c(=O)n(Cc2ccccc2)c2nncn32)CO1 (stereo unspecified) | 557 | -4.6% (inactive) | -2.8% (inactive) | 115 | 1.56 | 0.421 | -0.614 | 9.61% (inactive) | -0.481 (inactive) | -0.000346 (inactive) | 0.00509 (inactive) | inactive | 8.24% (inactive) |
| N#CC1=C(N)NC(SCc2ccc(F)cc2)=C(C#N)C12CCCCC2 | 614 | -15.5% (inactive) | 24.8% (inactive) | 164 | -0.696 | -0.0167 | -0.195 | 6.04% (inactive) | -0.404 (inactive) | -4.7e-05 (inactive) | 0.0043 (inactive) | inactive | -1.21% (inactive) |
| COC(=O)CSc1nnc2n(-c3ccc(OC)cc3)c(=O)c3c4c(sc3n12)CCCCC4 | 607 | -2.8% (inactive) | -233% (inactive) | 149 | -0.0268 | 0.911 | -4.12 | 1.04% (inactive) | -0.411 (inactive) | -4.4e-05 (inactive) | 0.00667 (inactive) | inactive | -10.1% (inactive) |
| CC(C)OC(=O)c1nn2c(C(F)(F)F)cc(-c3ccc(Br)o3)nc2c1Br | 519 | -4.9% (inactive) | 5.6% (inactive) | 127 | -1.28 | -0.277 | 1.66 | -9.7% (inactive) | -0.29 (inactive) | -4.3e-06 (inactive) | 0.00144 (inactive) | inactive | 18.5% (inactive) |
| COC(=O)c1ccc(=O)n(Cc2ccc3c(c2)OCO3)c1 | 394 | -2.1% (inactive) | -128% (inactive) | 137 | 2.55 | 0.425 | -1.58 | 2.46% (inactive) | -0.427 (inactive) | -4.6e-05 (inactive) | 0.00627 (inactive) | inactive | -6.36% (inactive) |
| COCc1[nH]nc2c1C(c1cccc(OC)c1)C(C#N)=C(N)O2 (stereo unspecified) | 637 | -2.3% (inactive) | -17.7% (inactive) | 174 | 0.403 | -0.811 | -1.74 | -2.29% (inactive) | -0.403 (inactive) | -3.7e-05 (inactive) | 0.00513 (inactive) | inactive | 2.83% (inactive) |
| CCOc1nc(SCCOc2ccc(C)cc2)nc(N(C)C)n1 | 346 | -10.2% (inactive) | -115% (inactive) | 91.5 | 2.72 | -0.00429 | -0.85 | 22.8% (inactive) | -0.474 (inactive) | 3.1e-05 (inactive) | 0.0074 (inactive) | inactive | 30.3% (inactive) |
